Source: PubChem BioAssay
HSV replic up: increases HSV replication in cells; 0.005% of 220,000 active; maximum fold increase; HSV replication augmentation in cells, fold increase; AID 1956; in the data active means maximum fold increase above about 1.5; tested in PC3 cells
Dynein cargo inh: blocks dynein driven cargo transport along microtubules; z-score, hits read low; AID 1381; 3617.4 mouse cells, GR-EGFP nuclear translocation imaging; test concentration mostly 20 µM; stimulated with dexamethasone, 1 µM; stronger effect = lower value; 0.47% of 220,000 active;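 active means plate z-score of nuclear minus cytoplasmic receptor signal below a set negative limit, without overly bright fluorescence or cell loss, cut at about -3.5 in these data, passing the limit was not always enough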;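 further: z-score of nuclear minus cytoplasmic ring GR-EGFP intensity difference per well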
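Medium: Induction medium lacking tetracycline, stripped serum | Probe or stimulus: 1.0 µM final dexamethasone stimulus | Schedule: 48 h induction, then 1 h compound, then 30 min agonist, 37 °C | Signal: Automated 10x imaging of fixed Hoechst-stained cells | Evaluation: Per-cell GR-EGFP intensity, nucleus versus surrounding cytoplasmic ring, well-averaged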
Furin inh: inhibitors of human furin; 0.061% of 220,000 active; inhibition, % at 20 µM or 30 µM; P09958; purified furin, fluorogenic substrate cleavage; AID 463115; in the data active means inhibition above about 25%
TNF death inh: blocks TNF-alpha induced death of Jurkat FADD-/- cells; activation (protection from cell death), % at 10 µM; 0.068% of 220,000 active; Jurkat FADD-/- TNF necroptosis rescue, ATP luminescence, 24 h; 0 = TNF only, 100 = no-TNF cells;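 active means activation, meaning protection from cell death, of at least 50% relative to plate controls; inactive means activation below 50%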;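 further: necroptosis triggered by 40 ng/mL TNF-alpha added together with compound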
Autophagy HCS: autophagy modulation, high-content screen; MEF GFP-LC3 puncta imaging; test concentration mostly 10 µM; 0.98% of 190,000 active; AID 463193; calls only at 10 µM (by protocol);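 active means percentage of spot-positive cells more than 3 SD above its plate mean, without a fluorescence outlier flag or 80% toxicity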
L929 necroptosis: blocks zVAD induced death of L929 cells. 0.38% of 220,000 active. L929 zVAD necroptosis rescue, ATP luminescence, 24 h; with zVAD 60 µM. viability rescue, % at 10 µM;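 active means activation, scaled between plate controls, above about 75%, limit read from the data; inactive means activation under that limit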
Each line names hits and unclear results; the compound was inactive in the other large screens. Only some compounds are listed: those with a hit (about 1.8% of all), similar ones and a draw of the others.

O=C(CN1C(=O)C2CC=CCC2C1=O)NCc1ccc2c(c1)OCO2 (stereo not given)	none
COCCNC(=O)C(=O)N/N=C(\C)CC(=O)Nc1cccnc1	none
CCOc1ccccc1NC(=O)CN(c1ccc(OC)cc1)S(=O)(=O)c1c(C)noc1C	Autophagy HCS active
Cc1oc(-c2cc3c(cc2Cl)OCO3)nc1CN1CCCC1c1ccc(F)cc1 (stereo not given)	none
O=[N+]([O-])c1ccc(Cl)cc1N1CCCCC1	Autophagy HCS active
S=C(NCc1ccccc1)N1CCN(C2CCCCC2)CC1	none (no result: Autophagy HCS)
Cc1ccc(C2SCC(=O)N2Cc2cn3ccsc3n2)o1 (stereo not given)	Autophagy HCS active
CCOc1ccc(C(=O)Nc2ccc(NC(=O)c3ccco3)c(Cl)c2)cc1Cl	Autophagy HCS active (no result: HSV replic up)
CC1CCCCN1c1cc(C#N)c(C#N)cc1[N+](=O)[O-] (stereo not given)	none
O=C1[C@H]2[C@H](ON3CCCC[C@H]23)C(=O)N1c1ccc(Cl)cc1	none
CCOc1cc(CNC2CCCC2)c(Cl)cc1OCC(=O)Nc1ccccc1	none
Cc1ccc(CNC(=O)CNC(=S)N(Cc2ccccc2)Cc2ccccc2F)cc1	Autophagy HCS active
CCCCN(CCCC)Cc1ccc(C(=O)NNC(=O)Nc2ccc(F)cc2)o1	none
C/C(CCC12CC3CC(CC(C3)C1)C2)=N\NC(N)=S	Autophagy HCS active
CCC(C)C(NC(=O)C1CCC(C)CC1)C(=O)NCc1cccnc1 (stereo not given)	Furin inh 29
Cc1ccc(N=Cc2nc(/C=C/c3cccc([N+](=O)[O-])c3)oc2O)cc1	HSV replic up inconclusive, Autophagy HCS active
Cc1ccc(NC(=O)/C(C#N)=C(\N)C(Cl)(Cl)Cl)nc1	Autophagy HCS active
COc1cccc(-c2nc(Oc3cc(C)cc(C)c3)c3ccccc3n2)c1O	Autophagy HCS active
O=C(c1ccco1)N1c2ccccc2Sc2ccccc21	none
OC(CNCCc1ccccc1)COc1ccc(OCC(O)CNCCc2ccccc2)cc1 (stereo not given)	none (no result: Autophagy HCS)
COc1cccc(NC(=O)CSc2nc3ccccc3c(=O)n2Cc2cccs2)c1	Autophagy HCS active
CC(C)n1c(NCc2ccc(N(C)C)cc2)nc2ccccc21	Autophagy HCS active
Cn1ncc(SCc2ccccc2)c(Cl)c1=O	none (no result: Autophagy HCS)
CCOC(=O)C1=C(c2ccccc2)O/C(=C(/C#N)C(F)(F)F)S1	Autophagy HCS active
O=[N+]([O-])c1ccc(Cl)cc1N1CCOCC1	none
CC(NC(=O)c1cc(Br)ccc1Cl)c1ccccc1 (stereo not given)	TNF death inh 79.7 (no result: Autophagy HCS)
O=C(Cn1ncc(N2CCOCC2)c(Cl)c1=O)c1ccc(Cl)cc1	none
Cc1noc(C)c1COc1cccc(C(=O)OCC(=O)N2CC(=O)Nc3ccccc32)c1	Autophagy HCS active
Cc1ccc2nc3sc(C(=O)N4CCCc5ccccc54)c(N)c3cc2c1	none
COc1ccc(-c2nn(C)c3sc(C(=O)N4CCOCC4)cc23)cc1OC	none
CCN(CC)c1ccc(C=C(c2nnnn2-c2ccc(C)cc2)c2nnnn2-c2ccc(C)cc2)cc1	HSV replic up inconclusive, Autophagy HCS active
Oc1c(Cl)cc(Cl)cc1C1Nc2ccccc2-n2cccc21 (stereo not given)	none (no result: Autophagy HCS)
COc1cccc(NC(=O)c2ccc(NCCCN3CCC(C)CC3)c([N+](=O)[O-])c2)c1	none
O=C1C=C(c2ccc(Cl)cc2)OC2(CCCC2)O1	Furin inh 29
CC(C)(C)c1cc(NC(=O)CCl)n(-c2ccccc2)n1	none (no result: Autophagy HCS)
O=C(Cn1nnc(-c2ccccc2NC(=O)c2ccco2)n1)NC1CCCCC1	none
